Most compounds without a hit are left out; they make up all but 2.2% or so of the library.
UBC9 SUMO inh: blocks human SUMOylation mediated by UBC9; HTRF SUMOylation assay, SAE1/SAE2 + UBC9, in vitro; P63279; inhibition, % at 35 µM; hit rate 0.36% among 290,000; in the data active means inhibition above about 50%, passing the limit was not always enough
Target sequence (P63279 whole entry, looked up): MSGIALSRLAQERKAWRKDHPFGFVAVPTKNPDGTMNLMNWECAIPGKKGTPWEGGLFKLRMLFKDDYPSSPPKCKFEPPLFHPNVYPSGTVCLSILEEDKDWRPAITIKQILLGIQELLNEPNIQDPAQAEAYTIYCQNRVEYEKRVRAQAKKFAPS
Apaf1 inhib: inhibitors of human Apaf-1 apoptosome. reconstituted apoptosome caspase-3 activity, DEVD-Rh110 fluorescence. inhibition, % at 20 µM. hit rate 0.71% among 330,000. AID 489030; active means inhibition of at least 40% at 20 µM;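 further: plate controls were DMSO wells for no effect and DEVD-CHO caspase inhibitor wells for full effect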
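System – cell-free apoptosome with Apaf-1, procaspase-3 and caspase-9 · Buffer or medium – pH 7.5 Hepes buffer with CHAPS, BSA, DTT · Also added – cytochrome c with DEVD-Rh110 · Times – 30 min compound preincubation, 50 min activation, room temperature · Technique – Rh110 fluorescence intensity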
GSTO1 counter: blocks human GSTO1 in RBBP9 counter-screen; P78417; recombinant GSTO1, activity-based probe fluorescence polarization; inhibition, % at 5.96 µM; hit rate 1.1% among 300,000; AID 1974;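 active means inhibition above the campaign mean inhibition plus 3 SD, cut at about 35% in these data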;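 further: 0% = GSTO1-1 with DMSO and 100% = wells lacking GSTO1-1 enzyme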
Target sequence (P78417 whole entry, looked up): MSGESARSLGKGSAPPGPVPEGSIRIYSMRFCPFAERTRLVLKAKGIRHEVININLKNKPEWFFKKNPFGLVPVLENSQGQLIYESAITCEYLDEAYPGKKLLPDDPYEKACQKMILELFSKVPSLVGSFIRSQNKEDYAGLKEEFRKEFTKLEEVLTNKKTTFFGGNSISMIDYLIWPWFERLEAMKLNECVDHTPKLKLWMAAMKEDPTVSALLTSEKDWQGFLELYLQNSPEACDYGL
Rin1 Abl inh: inhibitors of human Rin1-Abl protein interaction; P00519+Q13671; TR-FRET Rin1/Abl binding, biochemical; inhibition, % at 7.35 µM; hit rate 0.4% among 360,000; AID 588664; in the data active means inhibition above about 5%, passing the limit was not always enough
UBC13 inh: blocks human UBC13 polyubiquitin chain formation | P61088 | TR-FRET | inhibition, % at 20 µM | hit rate 0.47% among 330,000 | AID 485273; in the data active means inhibition above about 45%, passing the limit was not always enough
Target sequence (P61088 whole entry, looked up): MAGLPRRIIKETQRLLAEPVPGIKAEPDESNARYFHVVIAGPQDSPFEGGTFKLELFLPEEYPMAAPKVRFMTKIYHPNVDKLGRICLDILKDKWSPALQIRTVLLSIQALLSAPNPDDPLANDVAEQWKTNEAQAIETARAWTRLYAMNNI
PAD4 FP inh: blocks human protein arginine deiminase 4 | Q9UM07 | hit rate 0.41% among 330,000 | AID 485272 | inhibition, % at 6.36 µM | recombinant PAD4, RCA probe fluorescence polarization;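 active means percent inhibition above a cutoff equal to the mean of all tested compounds plus 3 SD, cut at about 15% in these data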;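 further: 0% = PAD4 with RCA probe and DMSO and 100% = probe without PAD4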
Apaf-1 inh conf: Apaf-1 inhibition, single-dose confirmed; inhibition, % at 20 µM; shares compounds with Apaf1 inhib; reconstituted apoptosome, caspase-3 DEVD-Rh110 fluorescence; hit rate 25% among 1,800;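 active means mean inhibition of at least 40% at 20 µM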;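 further: plate controls were DMSO wells for no effect and DEVD-CHO caspase inhibitor control wells for full effect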
Rh110 interf inh: interferes with Rh110 fluorescence, flagging false Apaf-1 inhibitors; Rh110 fluorescence interference, quenched caspase reaction; AID 504615; activation (fluorescence interference), % at 20 µM; shares compounds with Apaf1 inhib; 1,800 tested, under 10 active;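 active means signal rise of 40% or more at 20 µM, treated as a fluorescence artifact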
Apaf1 inh interf: counter-screen for Apaf-1 inhibitors: fluorescence interference, dose response; AID 588538; IC50, µM; fluorescence interference counterscreen, Apaf-1 assay format; 460 tested, under 10 active; shares compounds with Apaf1 inhib; call rule not given here
An asterisk follows results filed as active.

O=C1c2cccc3cc(Br)cc(c23)C(=O)N1Nc1ccc(Br)cc1 was read as UBC9 SUMO inh 4, Apaf1 inhib -18, GSTO1 counter 3, Rin1 Abl inh -4, UBC13 inh -5 and PAD4 FP inh 0.
For C[C@@H]1CC[C@H](Cc2ccc(-n3cccc3)cc2)N1C(=O)OC(C)(C)C the results were Rin1 Abl inh -6.
For CC(C)NC(=O)c1ccc2sc([C@H]3C[C@H](O)[C@@H](CO)O3)nc2c1 the results were Rin1 Abl inh -2.
Cc1nc2scc(C)n2c(=O)c1S(=O)(=O)Nc1ccc(N2CCOCC2)cc1 was read as UBC9 SUMO inh 18, Apaf1 inhib 0, GSTO1 counter 7, Rin1 Abl inh 0, UBC13 inh -5 and PAD4 FP inh 0.
`O=C(COc1ccc2c3c(c(=O)oc2c1)CCC3)N1CCN(c2ccc(F)cc2)CC1` gave UBC9 SUMO inh 8, Apaf1 inhib 42*, GSTO1 counter 2, Rin1 Abl inh 2, UBC13 inh -1, PAD4 FP inh -4, Apaf-1 inh conf 11 and Rh110 interf inh 3.
`O=C(OCC(=O)N1CCN(S(=O)(=O)c2ccc(Cl)cc2)CC1)c1ccc([N+](=O)[O-])o1` gave UBC9 SUMO inh 5, Apaf1 inhib 69*, GSTO1 counter 7, Rin1 Abl inh -5, UBC13 inh -9, PAD4 FP inh -15, Apaf-1 inh conf 14 and Rh110 interf inh 3.
For COc1ccc(C(=O)OCc2ccccc2C#N)cc1S(=O)(=O)N1CCOCC1 the results were Rin1 Abl inh -6.
`O=C(C[C@H]1C[C@H](C(=O)N2CCOCC2)[C@@]2(CCC3CCCC3)c3[nH]c4ccc(Cl)cc4c3CCN2C1=O)NCCCn1ccnc1` gave Apaf1 inhib 58*, Rin1 Abl inh -1, PAD4 FP inh -4, Apaf-1 inh conf 24 and Rh110 interf inh 17.
NS(=O)(=O)c1ccc(NC(=O)CN2CCN(S(=O)(=O)c3cccs3)CC2)cc1 was read as Apaf1 inhib 2, Rin1 Abl inh -2 and UBC13 inh -1.
For CN1CCc2nc(SCC(=O)Nc3cccc(F)c3)c(C#N)c(-c3cccs3)c2C1 the results were UBC9 SUMO inh -5, Apaf1 inhib 67*, GSTO1 counter 20, Rin1 Abl inh -4, UBC13 inh 7, PAD4 FP inh 5, Apaf-1 inh conf 10 and Rh110 interf inh 3.
CCCc1nc2ccc(C)cn2c1Cc1ccsc1 was read as Rin1 Abl inh 3.
`CCN(C(=S)Nc1cccnc1)c1ccccc1` gave UBC9 SUMO inh -4, Apaf1 inhib 2, GSTO1 counter -7, Rin1 Abl inh 1, UBC13 inh -10 and PAD4 FP inh 1.
Screening CC(C)N(C(=O)[C@H]1C[C@H](CC(=O)NCCCN(C)C)C(=O)N2CCc3c([nH]c4cc(-c5ccco5)ccc34)[C@]12C)C(C)C returned Apaf1 inhib 52*, Rin1 Abl inh -3, PAD4 FP inh 3, Apaf-1 inh conf 4 and Rh110 interf inh 2.
For Cc1ccc(S(=O)(=O)Nc2ccc(N(C)C)cc2)cc1 the results were UBC9 SUMO inh -2, Apaf1 inhib 8, GSTO1 counter 7, Rin1 Abl inh 4, UBC13 inh -2 and PAD4 FP inh -2.
CC1=NN(Cc2cc(C(C)(C)C)c(O)c(C(C)(C)C)c2)C(=O)C1 was read as UBC9 SUMO inh -4, Apaf1 inhib 12, GSTO1 counter 14, Rin1 Abl inh 3, UBC13 inh 1 and PAD4 FP inh -7.
Screening CCCCCn1c(NC(=O)c2ccco2)c(S(=O)(=O)c2ccc(C)cc2)c2nc3ccccc3nc21 returned Apaf1 inhib 63*, GSTO1 counter 12, Rin1 Abl inh 0, UBC13 inh -36, PAD4 FP inh -10, Apaf-1 inh conf 34 and Rh110 interf inh 13.
Screening Cc1cccc(NC(=O)CC2Nc3cccc4cccc(c34)NC2=O)c1 (configuration not stated) returned UBC9 SUMO inh 89, Apaf1 inhib 71*, GSTO1 counter 24, Rin1 Abl inh 3, UBC13 inh 6, PAD4 FP inh -1, Apaf-1 inh conf 17 and Rh110 interf inh 12.
CCCCCCCCCCCCN1[C@@H](CC(=O)O)c2cc(C(F)(F)F)ccc2S1(=O)=O was read as Apaf1 inhib 41*, GSTO1 counter 4, Rin1 Abl inh 2, UBC13 inh -39, PAD4 FP inh 8, Apaf-1 inh conf 26 and Rh110 interf inh 8.
For COc1ccc(F)cc1-c1cc(C(=O)NCc2ccc(F)cc2)[nH]n1 the results were Rin1 Abl inh 5.
For CN(CC(=O)Nc1ccc(Cl)c(Cl)c1)CC(=O)N1CCc2ccccc21 the results were Rin1 Abl inh -1.
For CC(=O)N1CCN(C(=O)CCc2cc(C(C)(C)C)c(O)c(C(C)(C)C)c2)CC1 the results were UBC9 SUMO inh -4, Apaf1 inhib 5, GSTO1 counter -4, Rin1 Abl inh 3, UBC13 inh -8 and PAD4 FP inh 1.
O=C(NCc1cccs1)c1ccc2sc([C@H]3C[C@H](O)[C@@H](CO)O3)nc2c1 was read as Rin1 Abl inh 0.
`NCCN1CCN(S(=O)(=O)c2ccc([N+](=O)[O-])cc2)C=C1c1ccc(Cl)cc1` gave Apaf1 inhib 43*, Rin1 Abl inh 5, UBC13 inh 31, PAD4 FP inh -2, Apaf-1 inh conf 17 and Rh110 interf inh -1.
Screening CCOC(=O)C1CCN(c2cc3c(cc2NC(=O)c2ccccc2OCC)n(C)c(=O)n3C)CC1 returned UBC9 SUMO inh 26, Apaf1 inhib 40*, GSTO1 counter -4, Rin1 Abl inh -4, UBC13 inh 13, PAD4 FP inh 5, Apaf-1 inh conf 22 and Rh110 interf inh 9.
For Fc1ccc(NC(=S)Nc2cccc3cnccc23)cc1 the results were UBC9 SUMO inh 98, Apaf1 inhib 95*, GSTO1 counter 15, Rin1 Abl inh 1, UBC13 inh -41, PAD4 FP inh -14, Apaf-1 inh conf 21 and Rh110 interf inh 0.
`CCC(=O)N(CCc1ccccc1C)Cc1cc2cc3c(cc2[nH]c1=O)OCO3` gave UBC9 SUMO inh 11, Apaf1 inhib 41*, GSTO1 counter 17, Rin1 Abl inh 0, UBC13 inh 4, PAD4 FP inh -6, Apaf-1 inh conf 8 and Rh110 interf inh 3.
